In assay [1] the target is T1, bacterial NOX5 (Cylindrospermum stagnale, UniProt K9WT99).
T1 sequence (K9WT99 1-693): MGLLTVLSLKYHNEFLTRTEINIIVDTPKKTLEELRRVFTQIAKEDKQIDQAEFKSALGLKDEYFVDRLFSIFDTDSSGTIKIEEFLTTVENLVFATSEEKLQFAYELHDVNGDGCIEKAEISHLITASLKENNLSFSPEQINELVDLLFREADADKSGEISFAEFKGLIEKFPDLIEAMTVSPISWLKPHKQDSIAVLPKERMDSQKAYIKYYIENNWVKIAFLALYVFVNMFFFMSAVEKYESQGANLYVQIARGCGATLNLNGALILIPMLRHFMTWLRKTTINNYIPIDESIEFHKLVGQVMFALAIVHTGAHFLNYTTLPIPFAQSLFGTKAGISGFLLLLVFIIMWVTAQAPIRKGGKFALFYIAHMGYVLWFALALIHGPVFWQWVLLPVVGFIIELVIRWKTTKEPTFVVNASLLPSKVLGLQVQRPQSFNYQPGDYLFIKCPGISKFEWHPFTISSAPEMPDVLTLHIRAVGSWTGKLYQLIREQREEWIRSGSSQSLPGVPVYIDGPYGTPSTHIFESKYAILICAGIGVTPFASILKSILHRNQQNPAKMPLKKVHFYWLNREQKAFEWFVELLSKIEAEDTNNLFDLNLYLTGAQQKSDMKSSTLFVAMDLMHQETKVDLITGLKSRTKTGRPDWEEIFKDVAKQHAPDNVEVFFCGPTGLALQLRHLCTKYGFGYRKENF
Nature of the assay: Initial evaluation on NOX5 membrane preparations. It counts as biochemical. To be noted: 100 μM compound, membranes.

In assay [2] the target is T2, wild-type dehydrogenase domain of bacterial NOX5 (Cylindrospermum stagnale, UniProt K9WT99).
T2 sequence (K9WT99 413-693): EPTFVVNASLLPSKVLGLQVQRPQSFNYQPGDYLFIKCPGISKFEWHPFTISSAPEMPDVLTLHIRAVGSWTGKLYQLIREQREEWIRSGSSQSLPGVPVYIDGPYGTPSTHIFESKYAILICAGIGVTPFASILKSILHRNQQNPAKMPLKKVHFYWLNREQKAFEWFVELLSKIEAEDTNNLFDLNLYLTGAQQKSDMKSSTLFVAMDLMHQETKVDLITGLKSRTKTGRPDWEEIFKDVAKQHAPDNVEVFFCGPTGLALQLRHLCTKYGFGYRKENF
Nature of the assay: NADPH-depletion assay on purified wild-type NOX5 dehydrogenase domain. It counts as biochemical. The conditions noted are these: wild-type domain, exogenous FAD 300 μM.

Assay [3] addresses full-length bacterial NOX5 (Cylindrospermum stagnale, UniProt K9WT99). The assay is described as follows: biochemical.
For the next assay, the target named is T3, human NOX2 (Homo sapiens, UniProt P04839).
T3 sequence (P04839 2-570 limits assumed): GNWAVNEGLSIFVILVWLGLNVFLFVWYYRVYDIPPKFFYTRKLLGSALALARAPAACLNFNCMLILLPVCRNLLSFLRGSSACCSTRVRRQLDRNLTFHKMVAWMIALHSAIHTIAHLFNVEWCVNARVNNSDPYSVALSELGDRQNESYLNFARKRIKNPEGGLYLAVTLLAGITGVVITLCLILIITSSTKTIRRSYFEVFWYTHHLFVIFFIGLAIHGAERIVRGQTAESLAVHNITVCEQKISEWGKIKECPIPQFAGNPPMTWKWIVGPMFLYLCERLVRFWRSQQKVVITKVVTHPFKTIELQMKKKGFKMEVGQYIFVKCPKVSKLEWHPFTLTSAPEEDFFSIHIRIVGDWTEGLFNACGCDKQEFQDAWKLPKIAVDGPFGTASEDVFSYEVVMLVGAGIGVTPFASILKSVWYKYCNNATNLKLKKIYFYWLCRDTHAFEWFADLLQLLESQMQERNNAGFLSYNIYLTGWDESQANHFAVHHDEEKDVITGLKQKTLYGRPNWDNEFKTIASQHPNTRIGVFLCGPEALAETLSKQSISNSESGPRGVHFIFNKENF
T3 sequence (P13498 2-195 partner limits assumed): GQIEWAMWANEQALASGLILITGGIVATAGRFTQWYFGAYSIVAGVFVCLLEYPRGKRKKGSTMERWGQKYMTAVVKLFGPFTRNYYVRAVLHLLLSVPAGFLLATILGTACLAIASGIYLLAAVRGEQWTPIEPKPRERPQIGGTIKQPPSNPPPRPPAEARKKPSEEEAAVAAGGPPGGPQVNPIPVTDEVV
The assay is described as follows: Initial evaluation on NOX2 membrane preparations. It counts as biochemical.

In another assay the target is T4, human NOX4 (Homo sapiens, UniProt Q9NPH5).
T4 sequence (Q9NPH5 1-578): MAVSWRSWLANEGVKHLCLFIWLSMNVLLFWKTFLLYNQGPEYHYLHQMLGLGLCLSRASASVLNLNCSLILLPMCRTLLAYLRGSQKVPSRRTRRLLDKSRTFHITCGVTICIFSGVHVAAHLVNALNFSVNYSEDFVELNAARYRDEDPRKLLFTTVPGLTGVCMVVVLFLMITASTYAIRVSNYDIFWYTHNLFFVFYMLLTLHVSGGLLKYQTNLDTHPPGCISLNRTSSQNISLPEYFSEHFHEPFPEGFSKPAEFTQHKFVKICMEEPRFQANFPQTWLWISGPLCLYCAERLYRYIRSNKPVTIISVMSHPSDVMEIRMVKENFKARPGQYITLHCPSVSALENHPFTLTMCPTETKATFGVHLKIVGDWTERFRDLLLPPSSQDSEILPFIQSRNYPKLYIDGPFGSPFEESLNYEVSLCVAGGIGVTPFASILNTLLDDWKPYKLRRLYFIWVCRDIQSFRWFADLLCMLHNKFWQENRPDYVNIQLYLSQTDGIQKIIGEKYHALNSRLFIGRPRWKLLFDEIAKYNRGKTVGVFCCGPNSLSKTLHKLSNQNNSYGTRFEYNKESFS
T4 sequence (P13498 2-195 partner limits assumed): T3 sequence (P13498 2-195 partner limits assumed)
The assay is described as follows: Initial evaluation on NOX4 membrane preparations. It is filed as biochemical. The conditions noted are these: for inhibition of NOX4 (in words): 100 μM compound, membranes. Put shortly: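 NOX4-p22 membranes from transfected HEK293 EBNA-1 cells, compound 100 μM, 10 min preincubation at 4 °C in PBS. Amplex Red: 100 μg membranes, 12.5 μM Amplex Red, 0.02 U/ml HRP, 40 μM FAD, started with 40 μM NADPH, ex 572/em 583 nm. CBA: 50 μg membranes, 20 μM FAD, then 200 μM coumarin boronic acid and 50 μM NADPH, ex 320/em 430 nm.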

The target in assay [4] is C-terminal mutant dehydrogenase domain of bacterial NOX5. The assay is described as follows: NADPH-depletion assay on C-terminal mutant NOX5 dehydrogenase domain. It is filed as biochemical, Cylindrospermum stagnale.
Another assay has as its target xanthine oxidase (Bos taurus, UniProt P80457). The assay is described as follows: Xanthine Oxidase assay. It counts as biochemical. The conditions noted are these: 100 μM compound, hypoxanthine, Amplex Red/peroxidase. Put shortly: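 Compound (100 μM) with xanthine oxidase, 100 μM Amplex Red, 0.4 U/mL horseradish peroxidase and 0.2 mM hypoxanthine. 15 min at 37 °C; H2O2-derived resorufin read by fluorescence, ex 530/em 590 nm.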

Assay [5] has as its target T1, bacterial NOX5. The assay is described as follows: MCLA assay on NOX5 membranes. It is filed as biochemical. Put shortly: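 E. coli membranes carrying FLAG-(His)8-SUMO-tagged C. stagnale NOX5, 12 μg, in PBS with 1 mM CaCl2, 0.5 μM FAD and 1 μM MCLA. Compound (100 μM single point, or concentration series) 10 min at 25 °C. Started with 200 μM NADPH; chemiluminescence read. Membranes lacking NOX5 set noise level. IC50 by sigmoidal fit, % of untreated control.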

Assay [6] concerns C668S mutant of the NOX5 dehydrogenase domain. The assay is described as follows: Enzymatic assay on C668S mutant NOX5 dehydrogenase domain. It is filed as biochemical, Cylindrospermum stagnale. To be noted: enzymatic assays. The method in brief: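 Purified strep-tagged C. stagnale NOX5 dehydrogenase domain (residues 413–693), C668S mutant, 1 μM in 50 mM Hepes pH 7.5 without added FAD. Run at 25 °C in a thermostatted spectrophotometer; rates followed as NADPH oxidation at 340 nm.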

“Also recorded” adds a separate entry of the source.

Sequence of xanthine oxidase (P80457 whole entry): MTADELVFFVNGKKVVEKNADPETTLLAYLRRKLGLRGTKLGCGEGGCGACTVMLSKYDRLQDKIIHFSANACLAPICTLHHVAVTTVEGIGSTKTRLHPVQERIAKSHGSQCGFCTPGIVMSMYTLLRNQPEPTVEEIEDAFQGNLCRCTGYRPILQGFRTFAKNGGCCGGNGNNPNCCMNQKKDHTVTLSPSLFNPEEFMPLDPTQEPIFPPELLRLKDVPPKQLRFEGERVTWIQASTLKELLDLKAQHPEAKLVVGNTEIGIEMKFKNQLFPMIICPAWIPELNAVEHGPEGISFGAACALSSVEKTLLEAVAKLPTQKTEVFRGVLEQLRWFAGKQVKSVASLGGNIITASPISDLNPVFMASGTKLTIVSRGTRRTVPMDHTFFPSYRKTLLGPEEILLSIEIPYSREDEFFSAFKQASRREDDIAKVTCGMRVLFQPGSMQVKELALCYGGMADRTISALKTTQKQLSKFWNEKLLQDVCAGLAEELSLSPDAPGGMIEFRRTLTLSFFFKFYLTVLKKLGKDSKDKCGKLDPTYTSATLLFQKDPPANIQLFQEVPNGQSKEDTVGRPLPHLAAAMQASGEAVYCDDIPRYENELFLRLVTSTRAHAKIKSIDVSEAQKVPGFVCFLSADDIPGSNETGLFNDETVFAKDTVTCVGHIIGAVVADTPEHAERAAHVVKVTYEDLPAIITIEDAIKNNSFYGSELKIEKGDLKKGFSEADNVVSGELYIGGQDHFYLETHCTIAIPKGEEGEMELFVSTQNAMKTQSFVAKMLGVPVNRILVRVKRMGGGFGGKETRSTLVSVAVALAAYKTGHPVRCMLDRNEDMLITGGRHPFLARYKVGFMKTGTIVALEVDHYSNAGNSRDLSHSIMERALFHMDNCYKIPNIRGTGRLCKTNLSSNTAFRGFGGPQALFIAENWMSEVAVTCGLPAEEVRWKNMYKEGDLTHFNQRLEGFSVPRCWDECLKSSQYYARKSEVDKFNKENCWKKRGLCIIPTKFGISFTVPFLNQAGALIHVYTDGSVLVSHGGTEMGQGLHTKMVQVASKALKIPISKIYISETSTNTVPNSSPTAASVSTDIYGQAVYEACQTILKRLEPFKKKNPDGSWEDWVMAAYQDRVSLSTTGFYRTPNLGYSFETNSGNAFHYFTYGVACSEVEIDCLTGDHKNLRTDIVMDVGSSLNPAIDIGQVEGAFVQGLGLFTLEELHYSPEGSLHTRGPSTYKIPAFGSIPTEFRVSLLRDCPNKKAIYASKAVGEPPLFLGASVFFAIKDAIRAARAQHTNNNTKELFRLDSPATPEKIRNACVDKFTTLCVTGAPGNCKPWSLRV

Usually Ki stands for the equilibrium dissociation constant of an inhibitor or competing ligand from its target. Read a high Ki as lower affinity. For orientation: IC50 means the midpoint of a concentration-inhibition curve. High values mean weaker potency in that assay, low ones greater potency in that assay. As to `c1ccc2c(c1)[I+]c1ccccc1-2` [DPI, Diphenylene iodonium], at bacterial NOX5 [1], the “inhibition of NOX5 (in words)” value is reported as “full”. Moreover, the αKi is 127 ± 13 µM in assay [2] and 0.42 ± 0.06 µM in [4] (uncompetitive, low-activity mutant of the dehydrogenase domain). The inhibition constant (Ki) in assay [3] came out at 980 ± 140 nM. Also, the “inhibition of NOX2 (in words)” value on human NOX2 (100 μM compound, membranes) is given as “full”. The “inhibition of NOX4 (in words)” value against human NOX4 is on record as “full”. For the same compound, the “inhibition of the hydrogen peroxide-producing activity of xanthine oxidase” value against xanthine oxidase is given as “powerful inhibitions; also recorded: inhibits xanthine oxidase”. This compound also returned an IC50 on bacterial NOX5 [5] of 3280 ± 1320 nM.
Broadly, the inhibition is the percentage by which the read-out fell short of the control. Turning to `c1ccc(Cn2nnc3c(Sc4nc5ccccc5o4)ncnc32)cc1` [VAS2870, 3-benzyl-7-(2-benzoxazolyl)thio-1,2,3-triazolo[4,5-d]pyrimidine], in [6], the “inhibition of the C668S mutant domain” value was “could not inhibit the mutant domain”. Further, the inhibition at 100 µM on human NOX2 (read-out: inhibition of NOX2) and on human NOX4 (read-out: inhibition of NOX4) was 40 to 70% each time. Besides, on human NOX2 (sufficiently long incubation times (Fig. 7B)), the “inhibition of NOX2 with long incubation” value is recorded as “became significant”. In addition, on human NOX4, the “inhibition of NOX4 (in words)” value is given as “powerful NOX4 inhibitors”. Besides, the “inhibition of the mutant dehydrogenase” value in assay [4] (100 μM inhibitor, C-terminal (PWLEL) low-activity mutant) is 20–30%.

For the origin of these results see PMC7042484 (Redox Biology, 2020).
